Diaph inh CS = counter-screen for diaphorase-based assays: diaphorase inhibitors and chemical oxidizers. diaphorase resazurin-to-resorufin fluorescence, NADH, 16 min; bacterial (C. kluyveri) enzyme, not human. hit rate 0.69% among 190,000. inhibition, % at 20 µM. AID 1217;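 active means primary screen inhibition at 20 µM above a set limit, cut at about 50% in these data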
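Test system: bacterial diaphorase enzyme (C. kluyveri); Quantity: 0.14 U/mL diaphorase, enzyme working solution; Times: reaction incubation of 16 min at room temperature; Measured by: fluorescence of resorufin formed from resazurin, Ex 544/Em 590 nm; Benchmarks: positive control minus NADH, DMSO neutral control.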
WT yeast gro inh = growth inhibition of WT yeast, mitochondrial fusion screen. mitochondrial fusion phenotypic screen, WT strain. inhibition, % at 10 µM. hit rate 2.1% among 190,000; in the data active means inhibition above about 58%; tested in S. cerevisiae
G6PDH CS = counter-screen for G6PDH assay hits: L. mesenteroides G6PDH inhibition | Purified L. mesenteroides G6PDH, diaphorase/resazurin coupled fluorescence, 45 min | inhibition, % at 5 µM | hit rate 0.12% among 200,000
Lmaj promast = reduces viability of Leishmania major promastigotes; resazurin fluorescence viability; inhibition, % at 10 µM; hit rate 9% among 200,000; AID 1063;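 further: promastigotes grown with compound for 44 hours at 28 °C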
Diaph act CS = diaphorase activation or chemical reduction counter-screen. Diaphorase/resazurin coupled assay, resorufin fluorescence, 16 min; hits give high values; 1 = vehicle wells, 0 = NADH-free wells. activation factor at 20 µM. hit rate 0.005% among 190,000;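 active means diaphorase activity raised at least twofold by the compound at 20 µM; inactive means activation factor below 2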
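Test system: Clostridium kluyveri diaphorase, purified enzyme. Buffer or medium: 50 mM HEPES pH 7.4 buffer plus MgCl2 and Tween 20. Also added: 0.114 mM NADH and 0.1 mM resazurin, final amounts. Dosing: compound 20 µM once, DMSO 1%. Schedule: 16 min enzyme reaction, ambient temperature. Detection: fluorescence of resorufin, 544 nm excitation, 590 nm emission.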
Large screens that a line does not name were inactive. Rows were chosen to be rich in hits. Some 11% of all compounds tested hit in one or more screens of this group. Unless noted, no stated cut-off is given here; in the data, active means inhibition above about 50%; inactive means the rest.

COc1cccc(N2CCN(c3ncnc4c3[nH]c3ccccc34)CC2C)c1 (configuration not stated)	WT yeast gro inh 65, Lmaj promast 90
Cc1cccc2c1NC(=O)C2(c1ccc(O)cc1)c1ccc(O)cc1	none
CN(C)CCCN1c2ccccc2Sc2ccc(Cl)cc21	Lmaj promast 83
COc1cccc(-c2nnc(NC(=O)c3ccc4ncsc4c3)o2)c1	Lmaj promast 82
COc1ccc(NC(=O)c2ccc(S(=O)(=O)N3CCOCC3)cc2)c(OC)c1	none
COc1ccc(S(=O)(=O)N(C)C)cc1NCC(=O)Nc1ccc(Br)cc1F	Lmaj promast 57
COc1ccccc1N(CCC#N)C(=O)CSc1nc(-c2ccccc2)cn1N	none
O=[N+]([O-])c1nn(-c2ccc3c(c2)OCCO3)n(O)c1=Nc1ccccc1	Lmaj promast 97.1
CCN(CC(=O)Nc1c(C(=O)OC)[nH]c2ccc(Cl)cc12)c1ccc2c(c1)OCO2	WT yeast gro inh 68.2
O=C(Cn1nc(C(F)(F)F)c2c1CCC2)N1CCN(c2ccccc2)CC1	none
Cc1nc(-c2ccc3c(c2)OCO3)cs1	none
O=C(CSc1nnc(-c2cccs2)n1-c1ccccc1)N1CCCc2ccccc21	none
Cc1ccsc1/C=C(\C(=O)c1ccc(OC(C)C)cc1)c1nc2ccccc2o1	Lmaj promast 100
Cn1c(CCN2CCOCC2)nc2cc(NC(=O)c3cccs3)ccc21	none
Cc1ccc(N2C(=O)C3C4C=CC(CNC(=S)N5CCN(c6ccccc6)CC5)(O4)C3C2=O)cc1 (configuration not stated)	none
O=C(/C=C/c1ccc(F)cc1)NC(=S)Nc1ccccc1C(=O)NC1CCCCC1	none
CSc1ncccc1C(=O)Nc1nc2c(C)cccc2s1	Lmaj promast 69.5
N=c1c2c(-c3ccccc3)c(-c3ccccc3)n(Cc3ccco3)c2ncn1CCO	Lmaj promast 100
COc1cccc(-c2nnc(NC(=O)C3CCCCC3)o2)c1	Lmaj promast 66
Clc1ccc2oc3c(Cl)ncnc3c2c1	none
CCOC(=O)N1CCC(NC2CCCCCCC2)CC1	Lmaj promast 93.6
COc1ccc(-c2noc(C(=O)NCc3ccc(F)cc3)n2)cc1OC	none
CCOC(=O)c1c(C)n(C)c2ccc(OCC(O)CN(CC)CC)cc12 (configuration not stated)	Lmaj promast 99
CCCn1nc(C(=O)Nc2nc3ccccc3[nH]2)c2ccccc2c1=O	Lmaj promast 93.2
CC(N=Cc1cccc(O)c1O)c1ccccc1 (configuration not stated)	Diaph inh CS 50.6, G6PDH CS 51.9
O=C(c1cccc(Cl)c1)N1CCn2c1nc1ccccc12	none (no result: Diaph inh CS, Diaph act CS)
O=C(c1ccco1)N1CCN(c2c(-c3ccccc3)c3cc(Cl)ccc3[nH]c2=O)CC1	WT yeast gro inh 85.8
CCNC(=O)CN(C1CCCCC1)S(C)(=O)=O	none
C/C(CCC(=O)OC[C@H]1O[C@H](C#Cc2ccccc2)C=C[C@@H]1Oc1ccc(C)cc1)=N\O[C@@H](C)CN1CCCCc2nc(C)c(C)cc21	none
COc1ccc(CN2CCN(C)CC2)cc1OCc1ccccc1	none
O=C(O)C1CC=CCC1C(=O)Nc1ccc(N2CCN(Cc3ccccc3)CC2)cc1 (configuration not stated)	none
CC(O)CNCCNCc1c(OCc2ccccc2)ccc2ccccc12 (configuration not stated)	Lmaj promast 101
COc1ccc(C(=O)NC(=S)Nc2ccc(N3CCCC3)cc2)cc1	none
COc1ccc(NC(=S)N2CCCN(Cc3cc(C)ccc3C)C2)cc1	Lmaj promast 55
CCc1ccccc1NC(=O)c1ccccc1Sc1ccc([N+](=O)[O-])cc1Cl	Lmaj promast 97
Cc1ccc(-n2c(C)cc(C(=O)COC(=O)c3ccc[nH]c3=O)c2C)cc1	Lmaj promast 70
Cc1ccc(/C=N/NC(=O)c2cccc([N+](=O)[O-])c2)o1	none
COc1ccc(Nc2nc3c(c(=O)n(C)c(=O)n3C)n2CCO)cc1	none
Cc1ccc([N+](=O)[O-])cc1S(=O)(=O)NCCc1c(C)[nH]c2c(C)cccc12	Lmaj promast 66
CC(C)C(c1nnnn1Cc1ccc(F)cc1)N1CCN(Cc2ccc3c(c2)OCO3)CC1 (configuration not stated)	Lmaj promast 68
CCC(=O)OCCNc1cc(Sc2nc3ccccc3[nH]2)c2nonc2c1[N+](=O)[O-]	none
O=C(NC(CO)Cc1ccc([N+](=O)[O-])cc1)C(Cl)Cl (configuration not stated)	Lmaj promast 62.7
O=[N+]([O-])c1cc2c(cc1/C=N/Nc1nc(N3CCCC3)nc(N3CCCC3)n1)OCO2	Lmaj promast 76
CCOC(=O)Cc1csc(NC(=O)c2cnc3scc(C)n3c2=O)n1	none (no result: Diaph inh CS, WT yeast gro inh, G6PDH CS, Diaph act CS)
O=S(=O)(c1cccc2cccnc12)N1CCN(Cc2ccc3c(c2)OCO3)CC1	none
Cc1ccc2cc(C#N)c(NCCNC(=S)NCCCN(C)C)nc2c1C	Lmaj promast 100
CCC(=O)/C=C1/Sc2ccccc2N1CC	none
O=C(CNC(=O)c1ccc(S(=O)(=O)N2CCCC2)cc1)N/N=C/c1ccc(F)cc1	Lmaj promast 54.5
CC(C)c1ccc(C2CC(c3ccc(Br)cc3)=NN2C(N)=S)cc1 (configuration not stated)	WT yeast gro inh 65
COc1ccccc1CNCC(O)(c1ccc(Cl)cc1)c1ccc(Cl)cc1	Lmaj promast 100
Cc1nn(Cc2ccc(Cl)cc2Cl)c(C)c1NC(=O)NC12CC3CC(CC(C3)C1)C2	WT yeast gro inh 68, Lmaj promast 100
Cc1ccnc(Nc2nc(-c3c(C)nc4sccn34)cs2)c1	WT yeast gro inh 81
CC(=O)c1ccc2c(c1)CC(C)C(=O)N2C (configuration not stated)	none
CCCCOC(=O)c1ccc(NC(=O)CSc2nncn2C)cc1	none
COC(=O)COc1ccc(S(=O)(=O)N2CCc3ccccc3C2)cc1C	none
Cc1cc(C)cc(N(CC(=O)Nc2ccccc2C(=O)N2CCOCC2)S(C)(=O)=O)c1	none
COCCn1nnnc1C(c1ccc(C)cc1)N1CCN(Cc2ccc3c(c2)OCO3)CC1 (configuration not stated)	none
Oc1ccc2ccccc2c1C=NC1CCCCC1	Diaph inh CS 51.9, Lmaj promast 62.1
C/C(=C\c1ccccc1)C(=O)Nc1cc(C)on1	none
CC(C)(O)C#Cc1ccc(C(=O)NCc2ccccc2F)cc1	none
